Screening data from PubChem.
TRPC6 inh: mouse TRPC6 channel inhibition | Q61143 | HEK293-TRPC6, membrane potential dye, ACh-evoked depolarization; hits give low values | B-score at 10 µM | hit rate 1.1% among 310,000 | AID 2553;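 active = B-score under library mean minus 3 SD, initial fluorescence not abnormally high, positive integrated signal ratio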;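 note: B-score derived from integrated fluorescence ratio over the kinetic read; more negative B-score means stronger inhibition of depolarization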
TRPC4 PAM: TRPC4 (mouse) allosteric potentiation | AID 2227 | HEK293 TRPC4beta/mu-opioid, DAMGO EC20, Fluo-4 Ca2+ flux; hits give high values | Q9QUQ5 | hit rate 0.42% among 310,000 | B-score at 10 µM;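 active = B-score of calcium response area above 5 SD of library B-scores, with initial fluorescence ratio within 5 SD of library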
Target sequence (Q9QUQ5 whole entry, looked up): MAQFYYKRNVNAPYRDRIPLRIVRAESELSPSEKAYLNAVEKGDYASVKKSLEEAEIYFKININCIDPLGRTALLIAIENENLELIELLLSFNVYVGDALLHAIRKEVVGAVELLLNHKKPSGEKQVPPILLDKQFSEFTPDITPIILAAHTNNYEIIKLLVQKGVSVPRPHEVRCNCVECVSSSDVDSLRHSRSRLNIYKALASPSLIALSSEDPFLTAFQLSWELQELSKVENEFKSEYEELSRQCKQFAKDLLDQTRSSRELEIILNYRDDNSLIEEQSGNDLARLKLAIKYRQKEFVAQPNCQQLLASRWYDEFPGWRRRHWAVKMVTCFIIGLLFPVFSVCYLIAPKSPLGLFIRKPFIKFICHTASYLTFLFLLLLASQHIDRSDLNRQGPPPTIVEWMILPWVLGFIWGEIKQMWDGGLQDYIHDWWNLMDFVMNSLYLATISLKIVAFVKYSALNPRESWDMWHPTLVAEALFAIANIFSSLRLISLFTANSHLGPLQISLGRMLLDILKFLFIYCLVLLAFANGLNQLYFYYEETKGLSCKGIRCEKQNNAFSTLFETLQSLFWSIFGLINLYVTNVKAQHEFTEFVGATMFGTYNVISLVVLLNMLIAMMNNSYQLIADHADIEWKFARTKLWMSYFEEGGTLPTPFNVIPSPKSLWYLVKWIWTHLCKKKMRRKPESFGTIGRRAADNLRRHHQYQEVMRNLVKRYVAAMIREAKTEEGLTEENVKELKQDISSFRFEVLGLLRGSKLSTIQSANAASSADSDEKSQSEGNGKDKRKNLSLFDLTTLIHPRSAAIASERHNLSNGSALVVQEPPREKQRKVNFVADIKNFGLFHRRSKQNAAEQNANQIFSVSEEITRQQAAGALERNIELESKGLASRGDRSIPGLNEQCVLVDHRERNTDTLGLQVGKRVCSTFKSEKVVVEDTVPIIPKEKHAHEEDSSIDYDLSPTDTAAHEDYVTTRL
TRPC6 activator: activates the mouse TRPC6 cation channel | Q61143 | HEK293-TRPC6 membrane potential dye fluorescence; hits give high values | B-score at 10 µM | hit rate 0.13% among 310,000 | AID 2550;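 active = B-score of the integrated fluorescence ratio above library mean plus 3 SD, and starting fluorescence ratio within library mean plus 5 SD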;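 note: higher score means more depolarization so channel activation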
TRPC4 block: inhibitors of mouse TRPC4 channel; Q9QUQ5; HEK293 TRPC4beta/mu-opioid, DAMGO-evoked Fluo4 calcium flux; hits give low values; B-score at 10 µM; hit rate 0.39% among 300,000; AID 2247;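 active = B-score over 3 SD under the library average, no early fluorescence shift, positive overall ratio signal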
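Assay system: TRPC4beta/mu-opioid receptor HEK293 cell line; compound dosing: single concentration per test compound; detection: Fluo4 Ca2+ flux fluorescence; evaluation: per-well B score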
TRPC4 act: activators of mouse TRPC4 channel. Q9QUQ5. HEK293 TRPC4beta/mu-opioid, Fluo4 calcium fluorescence; hits give high values. B-score at 10 µM. hit rate 0.49% among 310,000. AID 2237;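 active = B-score above 5 SD of library B-scores, and initial fluorescence ratio not above library mean plus 5 SD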;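 note: positive B-score marks a calcium rise read as TRPC4 activation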
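System – HEK293 cells stably co-expressing mouse TRPC4beta and mu-opioid receptor · Signal – Fluo4 calcium-sensitive dye fluorescence, kinetic, 1 Hz baseline · Benchmarks – buffer (low) and maximal DAMGO (high) · Read-out – B score of integrated fluorescence ratio per well · Incubation – dye loading 45 min room temperature, 110 s kinetic read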
TRPC4 spec 2: second check of whether TRPC6 inhibitors also affect mouse TRPC4; shares compounds with TRPC6 inh; HEK293 TRPC4/MOR, membrane potential dye fluorescence; channel activated by saturating DAMGO dose; inhibition, % at 10 µM; hit rate 42% among 920;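 active = compounds whose fluorescence signal differed from control wells by over 3 SD, either direction, in both duplicate plates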
TRPC4 spec: tests whether TRPC6 inhibitors also affect mouse TRPC4. shares compounds with TRPC6 inh. HEK293 TRPC4/mu-opioid, membrane potential fluorescence. activity change, negative = inhibition, % at 10 µM. hit rate 61% among 920;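 active = rise or fall in signal beyond 3 SD of buffer-only wells in both replicate plates, either sign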;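 note: integrated kinetic ratio of fluorescence range over baseline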
HEK293 MPD ctr 2-1: parental HEK293 nonspecific activity of TRPC6 inhibitors, second screen. shares compounds with TRPC6 inh. parental HEK293 membrane potential dye fluorescence; maximal acetylcholine challenge after compound addition. signal change vs control, % at 10 µM. hit rate 31% among 920;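 active = membrane potential signal moving either way by over 3 SD of the maximum-effect control, in both duplicate plates, meaning non-specific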
HEK293 MPD ctr-1: checks TRPC6 inhibitor effects in parental HEK293 cells. membrane potential signal change, % at 10 µM. AID 2780. parental HEK293 membrane potential dye fluorescence. hit rate 60% among 920. shares compounds with TRPC6 inh;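 active = membrane potential signal shifting up or down by more than 3 SD of buffer-only wells, on both duplicate plates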
HEK293 MPD ctr-2: checks TRPC6 modulator effects in parental HEK293 cells; shares compounds with TRPC6 inh; membrane potential dye fluorescence; membrane potential signal change, % at 10 µM; hit rate 51% among 2,400;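 active = membrane potential signal moves up or down beyond 5 SD from buffer-only wells, on both duplicate plates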
HEK293 MPD ctr 2-2: second counter-screen for TRPC6 modulators: effect in parental HEK293 cells; inhibition, % at 10 µM; membrane potential dye fluorescence; after compound, maximal acetylcholine stimulation; hit rate 14% among 2,400; shares compounds with TRPC6 inh;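 active = membrane potential signal drops by more than 5 SD from the mean control signal, in both duplicate plates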
TRPC4 ctr mod: mouse TRPC4 off-target activity of TRPC6 modulators; shares compounds with TRPC6 inh; HEK293 TRPC4/mu-opioid, membrane potential fluorescence; percent change from control (negative = decrease, positive = increase), % at 10 µM; hit rate 69% among 2,400; AID 488927;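 active = membrane potential signal moved up or down beyond 5 SD of buffer control wells, in both duplicate plates, actives on both sides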
TRPC4/MOR inh 2: second selectivity test of TRPC6 modulators against mouse TRPC4; shares compounds with TRPC6 inh; HEK293 TRPC4/mu-opioid, membrane potential dye fluorescence; stimulated with maximal-effect DAMGO; inhibition, % at 10 µM; hit rate 55% among 2,400; AID 488928;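 active = drop in membrane potential signal beyond 5 SD of the control wells in both duplicate plates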;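 note: TRPC4 counter screen for TRPC6 hits run under conditions tuned for TRPC6 not TRPC4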
TRPC6 block conf: confirmation of mouse TRPC6 inhibitors; shares compounds with TRPC6 inh; HEK293-TRPC6, membrane potential dye, ACh-evoked depolarization; inhibition, % at 10 µM; hit rate 43% among 3,300; AID 488960;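 active = fluorescence ratio falls more than 5 SD below the full-stimulation control mean, in both duplicate runs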;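 note: integrated fluorescence ratio of peak minus minimum over baseline after agonist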
TRPC6 act confirm: mouse TRPC6 activator confirmation; shares compounds with TRPC6 inh; HEK293-TRPC6 membrane potential dye fluorescence, FDSS; activation, % at 10 µM; hit rate 11% among 2,800; AID 488961;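 active = ratio signal rise beyond 5 SD above unstimulated control wells' mean, seen in both duplicate runs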
Numbers stand for hits; – = inactive; · = no result given; + = active, no number. In the library only some 2.3% were active in any assay of this set; here they are far more common.

SMILES	TRPC6 inh	TRPC4 PAM	TRPC6 activator	TRPC4 block	TRPC4 act	HEK293 MPD ctr-2	HEK293 MPD ctr 2-2	TRPC4 ctr mod	TRPC4/MOR inh 2	TRPC6 block conf	TRPC6 act confirm	others
CN(C)CCC(=O)c1ccc(Cl)cc1	–	–	–	–	–	·	·	·	·	·	·
CC(=O)c1cccc(NC(=S)NC2CCCCCCC2)c1	–	–	–	–	–	·	·	·	·	·	·
Cc1ccccc1/C=N/Nc1nc2ccccc2[nH]1	–	–	–	–	–	·	·	·	·	·	·
CC(C)C[C@H](NC(=O)c1[nH]cnc1C(=O)N[C@@H](C)C(=O)OCc1ccccc1)C(=O)OC(C)(C)C	-5.8	–	–	–	–	–	–	–	–	–	–
CCN(CC)c1ccc(N=C2C(=O)Nc3ccccc32)cc1	-7.53	–	–	–	–	-261.0%	–	-40.5%	89.0%	76.0%	–
CCN(CC#CCC(O)(c1ccccc1)C1CCCC1)C(C)C (stereo not given)	-5.6	–	–	–	–	188%	–	34%	–	56%	·
CCS(=O)(=O)c1nc(S(=O)(=O)c2ccc(Cl)cc2)c(N2CCOCC2)s1	–	–	–	–	–	·	·	·	·	·	·
Cc1nc2ccccc2c2oc(C(=O)N3CC(C)CC(C)C3)cc12 (stereo not given)	–	–	–	–	–	·	·	·	·	·	·
CCCSc1nnc2n(-c3ccccc3OC)c(=O)c3c4c(sc3n12)CCC4	–	–	–	–	–	·	·	·	·	·	·
O=C(O)c1ccc2c(c1)C(=O)N(c1cccc3ccccc13)C2=O	–	–	–	–	–	·	·	·	·	·	·
CCN(CC)C(=O)CSc1nc2ccccc2c(=O)n1-c1cccc(OC)c1	-5.9	–	12	–	–	158%	–	36%	–	–	73%
C=CCc1ccc(OCCCCCN2CCOCC2)c(OC)c1	–	–	–	–	–	·	·	·	·	·	·
C=C(C)CSc1nc2sc3c(c2c(=O)n1C1CCCCC1)CCN(C)C3	-7.5	–	–	–	–	–	–	-20%	–	–	–
Cc1cccc(OCCSc2nc3ccccc3n2CCC(=O)O)c1	–	–	–	–	–	·	·	·	·	·	·
N#CC(C#N)=Cc1cccn1-c1ccc(C(=O)O)cc1	–	–	–	–	–	·	·	·	·	·	·
C(=N\Nc1nc(N2CCCCC2)nc(N2CCCCC2)n1)/c1c[nH]c2ccccc12	-7.9	–	–	–	–	-56%	–	-15%	42%	58%	–
CN1CCN(c2ccc(Cl)cc2NC(=O)c2ccc(=O)n(C)n2)CC1	-9	–	–	–	–	-340%	68%	-59%	54%	52%	–
N#Cc1cc2[nH]c3ccccc3c2[n+](-c2ccc([N+](=O)[O-])cc2)c1N	-9.93	–	–	–	–	-321.5%	94.0%	-18.5%	97.0%	75.0%	–
Cc1ccc2sc(N(CCCN(C)C)C(=O)c3ccc(Br)s3)nc2c1C	-6.53	–	–	–	–	–	–	-20.0%	80.5%	–	–
Cc1ccc(CNc2ccc3c(c2)nc(C)n3C)cc1	-8.1	–	–	–	–	·	·	·	·	66%	–	TRPC4 spec 2=50%;TRPC4 spec=-15%;HEK293 MPD ctr 2-1=–;HEK293 MPD ctr-1=-176%
CC(C)COc1ccc(Br)cc1CNC(C)(C)C	-8.8	–	–	–	–	584%	120%	128%	83%	106%	·
O=C(CSc1ncc(-c2ccccc2)n1CC1CCCO1)N1CCCCC1 (stereo not given)	-5.98	–	–	–	–	99.5%	–	13.0%	–	–	·
COc1ccc(NC(=O)COc2ccccc2C(=O)NCC(c2ccccc2)N(C)C)cc1Cl (stereo not given)	-5.3	–	–	–	45	–	–	–	86%	48%	–
CC(Sc1nnnn1-c1ccccc1)C(=O)Nc1ccccc1-c1ccccc1 (stereo not given)	–	–	–	–	–	·	·	·	·	·	·
O=C(NCCCn1ccnc1)C1c2ccccc2Oc2ccccc21	-6	–	–	–	–	–	–	32%	–	–	–
SMILES	TRPC6 inh	TRPC4 PAM	TRPC6 activator	TRPC4 block	TRPC4 act	HEK293 MPD ctr-2	HEK293 MPD ctr 2-2	TRPC4 ctr mod	TRPC4/MOR inh 2	TRPC6 block conf	TRPC6 act confirm	others
COc1ccc(NC2=Nc3cccc4cccc2c34)cc1OC	–	–	–	–	–	·	·	·	·	·	·
Cc1oc(-c2ccc(Cl)cc2)nc1CS(=O)CC(=O)NC1CCCCC1 (stereo not given)	–	–	–	–	–	·	·	·	·	·	·
CCCCNc1nc2sc3c(c2c(=O)n1-c1cccc(Cl)c1)CCN(C)C3	-6.08	–	–	–	–	–	–	–	57.5%	–	–
CCOC(=O)c1c(C)n(C)c2ccc(O)c(CN(CC)CC)c12	-6.5	–	–	–	–	-112%	–	-14%	52%	54%	–
N#Cc1cnn(Cc2ccccc2)c1N	-6.2	–	–	–	–	–	–	–	–	–	–
COc1ccc(CCNCC(O)COc2cccc(Br)c2)cc1 (stereo not given)	-5.5	–	–	–	–	186%	–	30%	50%	–	·
